The results in this text go back to ChEMBL document CHEMBL1152571, “Synthesis and biological evaluation of 4-fluoroproline and 4-fluoropyrrolidine-2-acetic acid derivatives as new GABA uptake inhibitors” (Bioorg Med Chem, 2009).

The target of test [1] is Sodium- and chloride-dependent GABA transporter 1 (Mus musculus, UniProt P31648). Kind of test: Inhibition of GAT1 in mouse D8 cells assessed as [3H]GABA transport by liquid scintillation counting. In kind it is cell-based. The essentials:
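D8 cells expressing mouse GAT-1 were grown in RPMI 1640 with 10% FBS to near confluence (about 60,000 cells/well), rinsed with PBS and preincubated 10 min at room temperature in HBSS. [3H]GABA was added (151 nM final) for 20 min at room temperature. Uptake was stopped by aspiration and three rapid cold-PBS washes, and cells were lysed in 2 N NaOH. Uptake was counted by scintillation, giving IC50.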

The target in another test is T1, GABA transporter 3 (Mus musculus, UniProt P31649).
T1 sequence (P31649 whole entry): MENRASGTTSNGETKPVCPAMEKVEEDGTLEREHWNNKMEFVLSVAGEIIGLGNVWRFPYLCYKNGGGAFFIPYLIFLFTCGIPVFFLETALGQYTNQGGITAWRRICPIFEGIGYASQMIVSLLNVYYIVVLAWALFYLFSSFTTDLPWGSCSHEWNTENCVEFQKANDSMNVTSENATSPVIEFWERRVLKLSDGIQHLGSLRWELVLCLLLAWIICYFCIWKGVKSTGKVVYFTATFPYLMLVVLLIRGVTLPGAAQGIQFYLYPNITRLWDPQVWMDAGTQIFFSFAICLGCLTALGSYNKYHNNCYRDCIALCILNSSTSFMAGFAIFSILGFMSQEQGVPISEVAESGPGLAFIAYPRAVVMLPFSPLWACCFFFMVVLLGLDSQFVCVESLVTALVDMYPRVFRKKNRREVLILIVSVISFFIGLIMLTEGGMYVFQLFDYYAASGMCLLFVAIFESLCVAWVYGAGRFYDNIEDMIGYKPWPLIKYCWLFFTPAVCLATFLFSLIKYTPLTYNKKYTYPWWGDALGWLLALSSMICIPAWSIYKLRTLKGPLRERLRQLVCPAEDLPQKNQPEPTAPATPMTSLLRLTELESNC
Kind of test: Inhibition of GAT3 in mouse D8 cells assessed as [3H]GABA transport by liquid scintillation counting. It counts as cell-based.

The structures appear in SMILES notation. pIC50: −log10 of the molar value.

With `Cc1ccsc1C(=CCCN1C[C@@H](O)C[C@H]1CC(=O)O)c1sccc1C`, the pIC50 in test [1] was 5.29.

For `O=C(O)C[C@@H]1C[C@@H](O)CN1CCC=C(c1ccccc1)c1ccccc1`, the pIC50 in test [1] was 5.48; on GABA transporter 3, below 4.00.

On to `Cc1ccsc1C(=CCCN1C[C@@H](F)C[C@H]1C(=O)O)c1sccc1C`, for which the pIC50 in test [1] was 4.74.

With `O=C(O)C[C@@H]1C[C@H](O)CN1CCC=C(c1ccccc1)c1ccccc1`, the pIC50 in test [1] was 5.31.

In the case of `O=C(O)[C@@H]1CCCN1CCC=C(c1ccccc1)c1ccccc1`, the pIC50 in test [1] was 5.59; at GABA transporter 3 it was 3.51.

Regarding `O=C(O)C[C@@H]1CCCN1CCC=C(c1ccccc1)c1ccccc1`, the values for the pIC50 (in test [1]; on GABA transporter 3) were 6.40 and 4.19, respectively.

With `O=C(O)[C@@H]1C[C@@H](O)CN1CCC=C(c1ccccc1)c1ccccc1`, the pIC50 in test [1] is 4.10; at GABA transporter 3, below 4.00.

Consider `O=C(O)[C@@H]1C[C@@H](F)CN1CCC=C(c1ccccc1)c1ccccc1`, for which the pIC50 in test [1] was 4.17.

On to `O=C(O)C[C@H]1C[C@@H](F)CN1CCC=C(c1ccccc1)c1ccccc1`, for which, in test [1], the pIC50 was 5.40.

Take `Cc1ccsc1C(=CCCN1C[C@@H](F)C[C@@H]1CC(=O)O)c1sccc1C`: the pIC50 in test [1] is 5.31.

As for `O=C(O)[C@@H]1C[C@H](F)CN1CCC=C(c1ccccc1)c1ccccc1`, in test [1], the pIC50 is below 4.00.

With `Cc1ccsc1C(=CCCN1C[C@H](F)C[C@@H]1CC(=O)O)c1sccc1C`, the negative-log IC50 (pIC50) in test [1] was 5.53.

Turning to `Cc1ccsc1C(=CCCN1CCC[C@H]1CC(=O)O)c1sccc1C`, the pIC50 is 6.47 in test [1] and 4.58 on GABA transporter 3.

In the case of `Cc1ccsc1C(=CCCN1CCC[C@H]1C(=O)O)c1sccc1C`, the pIC50 in test [1] is 6.19.

For `Cc1ccsc1C(=CCCN1C[C@H](O)C[C@H]1CC(=O)O)c1sccc1C`, the negative-log IC50 (pIC50) in test [1] was 5.50; at GABA transporter 3, below 4.00.

As for `Cc1ccsc1C(=CCCN1C[C@H](F)C[C@H]1C(=O)O)c1sccc1C`, in test [1], the pIC50 is 4.89.

On to `O=C(O)C[C@H]1C[C@H](F)CN1CCC=C(c1ccccc1)c1ccccc1`, for which the pIC50 in test [1] is 5.24.

As to `Cc1ccsc1C(=CCCN1CCC[C@@H](C(=O)O)C1)c1sccc1C` [TIAGABINE], in test [1], the pIC50 was 6.72.

The term pIC50 denotes the negative decadic logarithm of the IC50, by convention in mol/L.
